Hits are enriched below; roughly 1.5% of the tested compounds scored in any of these assays.
Hck-Nef inh – blocks Nef-activated human Hck kinase. P08631. AID 463187. inhibition, % at 20 µM. Recombinant Hck-YEEI plus Nef, Z-Lyte FRET kinase assay. actives 0.68% (n = 220,000);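 active = Hck-Nef kinase inhibition above about 50%, limit read from the data; inactive = inhibition below that limit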
RanGTP-Impb inh – disruptors of Ran-importin-beta complex formation – biochemical, FRET, CFP-Ran, YFP-importin-beta, homogeneous, primary screen; cell-free CFP-Ran/YFP-importin-beta FRET ratio; inhibition, % (concentration not given with the values); actives 1.1% (n = 300,000); AID 2216;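 active = more than half of the replicate wells show a fall in the fluorescence ratio signal beyond about 16%, limit read from the data, passing the limit was not always enough; inconclusive = exactly half of the replicate wells pass the set limit; inactive = fewer than half of replicates pass the limit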
Runt-CBFb FRET – inhibitors of human RUNX1 Runt domain binding to CBFb; Q01196+Q13951; Cerulean-Runt/Venus-CBFb FRET ratio 530/480, 1 h; inhibition, % at 20 µM; actives 0.46% (n = 220,000); AID 1496;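 active = inhibition over about 50% at 20 µM in the single-dose screen, limit read from the data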
Target sequence (Q01196 whole entry, looked up, the tested form may be a part): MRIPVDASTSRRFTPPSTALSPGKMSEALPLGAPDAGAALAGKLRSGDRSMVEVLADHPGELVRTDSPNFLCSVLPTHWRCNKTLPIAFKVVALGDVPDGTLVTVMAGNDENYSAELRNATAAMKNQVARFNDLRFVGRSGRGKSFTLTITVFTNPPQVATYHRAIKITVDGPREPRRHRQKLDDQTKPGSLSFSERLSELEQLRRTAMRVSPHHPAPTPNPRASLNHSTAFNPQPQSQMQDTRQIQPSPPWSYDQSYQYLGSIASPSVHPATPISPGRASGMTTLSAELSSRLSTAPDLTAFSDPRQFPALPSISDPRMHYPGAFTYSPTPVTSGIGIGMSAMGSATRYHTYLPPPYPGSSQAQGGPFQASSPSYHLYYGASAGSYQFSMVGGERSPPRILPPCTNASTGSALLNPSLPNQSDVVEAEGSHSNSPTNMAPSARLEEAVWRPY
Target sequence (Q13951 whole entry, looked up, the tested form may be a part): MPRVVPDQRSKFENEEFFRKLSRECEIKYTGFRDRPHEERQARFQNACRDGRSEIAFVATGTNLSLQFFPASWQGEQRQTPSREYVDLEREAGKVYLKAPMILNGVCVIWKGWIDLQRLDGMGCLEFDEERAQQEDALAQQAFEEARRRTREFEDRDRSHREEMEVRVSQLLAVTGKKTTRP
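Schedule: protein complex preformed 1 h, compound exposure 1 h, room temperature, dark; test system: Cerulean-labeled Runt domain protein; amount: 100 nM per protein; buffer or medium: Tris 50 mM pH 7.5, KCl, K2SO4, 0.01% BSA; read-out: loss of energy transfer signal; detection: FRET fluorescence; controls: 5 µM unlabeled CBFb as full-inhibition high control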
CaV13 ICDI inh – Primary screen for inhibitors of IQ motif and Ca2+-dependent inactivation inhibitor domain binding in CACNA1D, Förster resonance energy transfer in living cells, …; HEK cells, CFP/YFP FRET ICDI-IQ, plate reader, 10 min; percent FRET-ratio fall versus neutral wells; actives 0.098% (n = 340,000); inhibition, % at 12.3 µM;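 active = mean replicate inhibition of at least 30% and at least 1% of replicates passing that level; inconclusive = only one of the two criteria is met; inactive = neither criterion is met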
Runt-SMMHC FRET – inhibitors of human RUNX1 Runt domain binding to CBFb-SMMHC | actives 0.74% (n = 220,000) | Cerulean-Runt/Venus-CBFb-SMMHC FRET ratio 530/480, 1 h | inhibition, % at 20 µM | Q01196+Q13951;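 active = mean inhibition across duplicate retests at 20 µM reaching about 50%, limit read from the data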;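 note: inhibitors lower the FRET ratio by blocking Runt binding to CBFb-SMMHC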
YIC counter – counter-screen for RanGTP-importin-beta inhibitors: YIC FRET probe; IC50, µM; AID 435026; shares compounds with RanGTP-Impb inh; actives 40% (n = 1,000); Purified YIC probe, intramolecular FRET ratio YFP/CFP;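 active = fitted half-maximal inhibitory concentration no more than tenfold above the top dose tested; inconclusive = flat fit with 30 to 70% activity, or poor fit; inactive = half-maximal concentration beyond tenfold above the top dose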
Numbers stand for hits.

How did C=CCn1c(O)c(C(C)=NCCc2ccccc2)c(=O)[nH]c1=O do in these assays?
Hck-Nef inh: inactive; RanGTP-Impb inh: 23; Runt-CBFb FRET: inactive; CaV13 ICDI inh: inactive; Runt-SMMHC FRET: inactive; YIC counter: inactive

Results for CCCCCn1c(=O)c(C(=O)Nc2ccccc2)c(O)c2ccccc21 ?
RanGTP-Impb inh: inactive; CaV13 ICDI inh: inactive

Results for N#Cc1c(/N=C/c2ccc(O)cc2O)sc2c1C1CCN2CC1 ?
Hck-Nef inh: inactive; RanGTP-Impb inh: 39; Runt-CBFb FRET: 64; CaV13 ICDI inh: inactive; Runt-SMMHC FRET: 59; YIC counter: inactive

How did COCCCn1c(N)c(C(=O)Nc2ccccc2)c2nc3ccccc3nc21 do in these assays?
Hck-Nef inh: inactive; RanGTP-Impb inh: 19; Runt-CBFb FRET: inactive; CaV13 ICDI inh: inactive; Runt-SMMHC FRET: inactive; YIC counter: 25

Results for CC(NC(=O)Cc1cccc2ccccc12)C(=O)N1CCC(=O)CC1 (stereo not given) ?
Hck-Nef inh: inactive; RanGTP-Impb inh: inactive; Runt-CBFb FRET: inactive; CaV13 ICDI inh: inactive; Runt-SMMHC FRET: inactive

Results for COCCOC(=O)C1=C(C)OC(N)=C(C(=O)OC)C12C(=O)Nc1ccccc12 (stereo not given) ?
Hck-Nef inh: inactive; RanGTP-Impb inh: 16; Runt-CBFb FRET: inactive; CaV13 ICDI inh: inactive; Runt-SMMHC FRET: inactive; YIC counter: inactive

How did CN1C(=O)C(=Cc2ccc(N(C)C)c([N+](=O)[O-])c2)C(=O)N(C)C1=O do in these assays?
Hck-Nef inh: inactive; RanGTP-Impb inh: inactive; Runt-CBFb FRET: inactive; Runt-SMMHC FRET: inactive

Results for Cc1cccc(-n2c(O)c(/C=C/C=Nc3ccccc3)c(=O)[nH]c2=O)c1 ?
Hck-Nef inh: inactive; RanGTP-Impb inh: 34; Runt-CBFb FRET: inactive; CaV13 ICDI inh: inactive; Runt-SMMHC FRET: inactive; YIC counter: 2.8

What do the screens show for `CP(=O)(O)CCCN`?
Hck-Nef inh: inactive; RanGTP-Impb inh: inactive; Runt-CBFb FRET: inactive; CaV13 ICDI inh: inactive; Runt-SMMHC FRET: inactive

What do the screens show for `O=C1NC(=O)N(Cc2ccccc2)C(=O)/C1=C\N1CCCc2ccccc21`?
Hck-Nef inh: inactive; RanGTP-Impb inh: 27; Runt-CBFb FRET: inactive; CaV13 ICDI inh: inactive; Runt-SMMHC FRET: inactive; YIC counter: inactive

How did CO[C@H]1CC=C2CCN3CCC4=C(CC(=O)OC4)[C@]23C1 do in these assays?
CaV13 ICDI inh: inactive

Results for Cc1ccc2c(c1)N(C(=O)CCC(=O)N1CCC3(CC1)OCCO3)CC(C)O2 (stereo not given) ?
RanGTP-Impb inh: inactive; CaV13 ICDI inh: inactive

Results for COCCNC(=O)c1c(NC(=O)c2ccco2)n(Cc2ccccc2)c2nc3ccccc3nc12 ?
Hck-Nef inh: inactive; RanGTP-Impb inh: 31; Runt-CBFb FRET: inactive; Runt-SMMHC FRET: 98; YIC counter: 0.93

How did O=C1NC(=O)C(=CN2CCc3ccccc32)C(=O)N1 do in these assays?
Hck-Nef inh: inactive; RanGTP-Impb inh: inconclusive; Runt-CBFb FRET: inactive; CaV13 ICDI inh: inactive; Runt-SMMHC FRET: inactive

Results for CCOC(=O)c1c(N)n(CCN2CCCCC2)c2nc3ccccc3nc12 ?
Hck-Nef inh: inactive; RanGTP-Impb inh: 51; Runt-CBFb FRET: inactive; Runt-SMMHC FRET: 99; YIC counter: 45

What do the screens show for `COCCCn1c(N)c(C(=O)OC(C)COC)c2nc3ccccc3nc21` (stereo not given)?
Hck-Nef inh: inactive; RanGTP-Impb inh: 25; Runt-CBFb FRET: 79; CaV13 ICDI inh: inactive; Runt-SMMHC FRET: 94; YIC counter: 27

Results for CCCCn1c(O)c(C(C)=Nc2ccc3c(c2)CCC3)c(=O)[nH]c1=O ?
Hck-Nef inh: inactive; RanGTP-Impb inh: inactive; Runt-CBFb FRET: inactive; CaV13 ICDI inh: inactive; Runt-SMMHC FRET: inactive

What do the screens show for `C=CCn1c(O)c(C(CC)=NCCc2ccccc2)c(=O)[nH]c1=O`?
Hck-Nef inh: inactive; RanGTP-Impb inh: inactive; Runt-CBFb FRET: inactive; CaV13 ICDI inh: inactive; Runt-SMMHC FRET: inactive

How did C=CCn1c(C)c(C=C2C(=O)NC(=O)NC2=O)c2ccccc21 do in these assays?
RanGTP-Impb inh: inactive; CaV13 ICDI inh: inactive
